Test results as given in article PMC10549240 (RSC Chemical Biology, 2023).

What was measured:
Env(wt) = assay: Bind&Bite reaction with Env; set-up: species or system HIV-1; settings: DMEM with 10% FCS
In short: (§1)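 Env trimers (wild-type or C-terminal G4S-PepK fusion) were expressed in FreeStyle 293-F cells and lectin-purified. Biotinylated PepE was either activated in situ (7.1 μM with 71 μM EDC and 177.5 μM NHS, 30 min RT) or used as pre-activated, HPLC-purified NHS ester. It was added 1:10 to Env at 71 nM final in DMEM/10% FCS, giving final peptide 710, 71, 7.1 or 0.71 nM. Mixtures were incubated 30 min RT, run on reducing 10% SDS-PAGE, and blotted. Blots were probed with streptavidin-HRP or goat anti-gp120/anti-goat HRP, with ECL detection.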

Env-PepK = assay: Bind&Bite reaction with Env-PepK in DMEM/10% FCS, SDS-PAGE and Western Blot; set-up: species or system HIV-1; settings: Env-PepK 71 nM in DMEM with 10% FCS; 30 min RT; streptavidin-HRP blot
In short: as §1

Bio-PepK-StA [1] = format: binding; settings: C-terminal truncation of Fluo-PepE, Fig. 3A
In short: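 Fluorescein-labelled PepE variants truncated at the C-terminus (50 nM in water) were mixed 1:1 with serial dilutions of biotin-PepK/streptavidin complex starting at 20 μM. No activation was used. Fluorescence polarization was measured after 30 min (485 nm excitation, 535 nm emission). The read-out was the Δpolarization relative to samples without biotinylated peptide/streptavidin.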

Bio-PepK-StA [2] = assay: Flupol binding assay after Bind&Bite reaction; settings: covalently stabilized by Bind&Bite, Fig. 3B
In short: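 Equal volumes were mixed with serially diluted biotin-PepK/streptavidin complex starting at 20 μM. Fluorescence polarization was read after 30 min (ex 485/em 535 nm). The read-out was Δpolarization versus samples without biotinylated peptide/streptavidin.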

affinity of the non-covalent interaction with full-length PepK (Bio-PepK-StA [1])	Substance	also measured
–	Ac-EIAALEREIAALEREIAALER-Aoa-Aoa-Lys(Bio)-NH2 [PepE-Bio]	off-target reaction with other components of the medium, in situ activated (Env(wt); in situ activated (EDC/NHS), Fig. 4C): considerable off-target reaction; off-target reactions, pre-activated, purified (Env(wt); pre-activated, purified PepE-Bio, Fig. 4D): largely eliminated; reaction with the PepK tag of Env-PepK (Env-PepK): selective reaction
complete loss of binding	Fluo-Aoa-EIAALEREIAALER-NH2 [PepE(-7C)]	concentrations at which the peptide binds to full-length PepK (Bio-PepK-StA [2]): submicromolar
complete loss of binding	Fluo-Aoa-EIAALEREIAALERE-NH2 [PepE(-6C)]	–
very similar to full-length PepE	Fluo-Aoa-EIAALEREIAALEREIAAL-NH2 [PepE(-2C)]	–
very similar to full-length PepE	Fluo-Aoa-EIAALEREIAALEREIAALE-NH2 [PepE(-1C)]	–
